The text below walks through data of ChEMBL document CHEMBL1681789, “New bichalcone analogs as NF-κB inhibitors and as cytotoxic agents inducing Fas/CD95-dependent apoptosis” (Bioorg Med Chem, 2011).

Calls of active or inactive are those of the source. The rule behind the calls is not given here. Some results are limits rather than exact numbers.

As usually defined, the GI50 is the concentration giving 50% growth inhibition. Read a low GI50 as more potent growth inhibition. Usually IC50 stands for the concentration needed to halve the response being measured.

For assay [1], the system named is BV-2. The assay can be described thus: Inhibition of NADPH oxidase mediated-ROS production in mouse BV2 cells. The format is cell-based. In short, it runs like this:
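Compounds were incubated with 50 µg microglial cell homogenate for 20 min at 37 °C in the dark. Superoxide production was started with 200 µM NADPH, and chemiluminescence was followed for 30 min; the AUC represents ROS production. DPI served as positive control.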

Assay [2] deals with A549. In words: Cytotoxicity against human A549 cells after 3 days. Type of assay: functional. Conditions: A549, 72 h. The essentials:
(§1)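 Seeded at 1500–7500 cells/well; compounds added from DMSO-diluted stock. After 3 days, attached cells were fixed with cold 50% TCA, stained with 0.4% sulforhodamine B and read at 562 nm. EC50 is the concentration reducing growth by 50%, averaged over at least three independent determinations. Cells were grown in RPMI-1640 with […], 0.25% bicarbonate and 10% FBS.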

The test system of assay [3] is DU-145. In words: Cytotoxicity against human DU145 cells after 3 days. Type of assay: functional. Conditions: DU-145, 72 h. In short, it runs like this:
as §1

For assay [4], the system named is KB. The assay can be described thus: Cytotoxicity against human KB cells after 3 days. The format is functional. The note with it: 72 h. In short, it runs like this:
as §1

Assay [5] deals with HCT-8. In words: Cytotoxicity against human HCT8 cells after 3 days. The format is functional. Conditions: HCT-8, 72 h. In short, it runs like this: as §1
Assay [6] can be described thus: Inhibition of Nitric oxide synthase activity in mouse BV2 cells assessed as LPS-induced NO production after 24 hrs by Griess reaction. The format is cell-based. Conditions: BV-2, 24 h. The essentials:
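Murine BV2 microglia were cultured in DMEM with 5% FBS and given 1–50 µM drug with 0.5 µg/mL LPS. Nitrite accumulated in the medium over 24 h was measured by Griess reagent. IC50 values are means ± SEM from 3–6 experiments on different days using different passages.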
(Nitrite, measured by Griess reagent, commonly stands in for NO production.)

Assay [7] concerns DU-145. In words: Cytotoxicity against human DU145 cells at 20 ug/ml after 3 days. Type of assay: functional, cell-based.
For assay [8], the system named is A549. In words: Cytotoxicity against human A549 cells at 20 ug/ml after 3 days. The format is functional, cell-based.
Assay [9] has as its system HCT-8. In words: Cytotoxicity against human HCT8 cells at 20 ug/ml after 3 days. The format is functional, cell-based.
In assay [10] the test system is KB. The assay can be described thus: Cytotoxicity against human KB cells at 20 ug/ml after 3 days. The format is functional, cell-based.
The subject of assay [11] is BV-2. The assay can be described thus: Reduction in iNOS protein expression in LPS-stimulated mouse BV2 cells at 1 uM by Western blotting. In general terms: In western blotting, separated proteins are transferred to a membrane and probed.
The subject of assay [12] is BV-2. In words: Inhibition of NF-kappaB nuclear translocation in LPS-stimulated mouse BV2 cells at 1 uM by Western blotting. Type of assay: cell-based.

`CC(=O)c1ccc(N2CCN(Cc3cc(C(=O)/C=C/c4cccn4C)ccc3O)CC2)cc1`: in assay [1], the inhibition entry is “inactive”. Further, the concentration for 50% growth inhibition (GI50) in assay [2] is 31200 nM; in assay [3], more than 45100 nM; in [4] it was 39.1 µM; in [5] it was more than 45100 nM. Further, in assay [6], the IC50 came out at 1900 nM.
Consider `COc1cc(C(C)=O)cc(CN2CCN(c3ccc(C(C)=O)cc3)CC2)c1O`, for which the outcome in assay [7], in [8], in assay [9] and in [10] was inactive. For the same compound, the inhibition result in assay [1] was “inactive”. For the same compound, in [6], the IC50 was 15900 nM.
As for `CC(=O)c1ccc(N2CCN(Cc3cc(C(C)=O)ccc3O)CC2)cc1`, the outcome in assay [7], in assay [8], in [9] and in assay [10] was inactive. Further, the inhibition entry in assay [1] was “inactive”. Moreover, in [6], the IC50 amounted to 6600 nM.
Take `O=C(/C=C/c1ccccc1Cl)c1ccc(N2CCN(Cc3cc(C(=O)/C=C/c4ccccc4Cl)ccc3O)CC2)cc1`: the outcome in assay [7], in [8], in assay [9] and in [10] was inactive. Moreover, in [1], the inhibition entry was “inactive”. In addition, the IC50 in assay [6] worked out at 30500 nM.
With `COc1cc(C(=O)/C=C/c2ccccn2)cc(CN2CCN(c3ccc(C(=O)/C=C/c4ccccn4)cc3)CC2)c1O`, in assay [1], the inhibition result was “inactive”. Also, the GI50 stood at 1000 nM in assay [2], 1300 nM in assay [3], 3.98 µM in assay [4] and 700 nM in assay [5]. Further, the IC50 in assay [6] worked out at 1600 nM.
Regarding `COc1cc(C(=O)/C=C/c2cccs2)cc(CN2CCN(c3ccc(C(=O)/C=C/c4cccs4)cc3)CC2)c1O`, the outcome in assay [7], in [8], in assay [9] and in assay [10] was inactive. Besides, the inhibition entry in assay [1] was “inactive”. In addition, the IC50 in [6] came out at 2700 nM.
For the compound `CC(=O)O[C@H]1C(=O)[C@@]2(C)[C@H]([C@H](OC(=O)c3ccccc3)[C@]3(O)C[C@H](OC(=O)[C@H](O)[C@@H](NC(=O)c4ccccc4)c4ccccc4)C(C)=C1C3(C)C)[C@]1(OC(C)=O)CO[C@@H]1C[C@@H]2O` [PACLITAXEL], the GI50 in [2] is 7.6 nM; in assay [3], 5.23 nM; in [4], 0.00516 µM; in assay [5], more than 100 nM.
Regarding `O=C(/C=C/c1ccco1)c1ccc(N2CCN(Cc3cc(C(=O)/C=C/c4ccco4)ccc3O)CC2)cc1`, the result in [7], in assay [8], in assay [9] and in assay [10] was inactive. In addition, in [1], the inhibition entry is “inactive”. The IC50 in assay [6] turned out to be 1700 nM.
As to `COc1cc(C(=O)/C=C/c2ccccc2Cl)cc(CN2CCN(c3ccc(C(=O)/C=C/c4ccccc4Cl)cc3)CC2)c1O`, the result in assay [7], in [8], in assay [9] and in assay [10] was inactive. Also, in assay [1], the inhibition result was “inactive”. In addition, the IC50 in assay [6] stood at 10900 nM.
As for `Cn1cccc1/C=C/C(=O)c1ccc(N2CCN(Cc3cc(C(=O)/C=C/c4cccn4C)ccc3O)CC2)cc1`, the outcome in assay [7], in assay [8], in assay [9] and in assay [10] was inactive. Also, the inhibition entry in [1] is “inactive”. Moreover, the IC50 in assay [6] came out at 1200 nM.
As for `O=C(/C=C/c1cccnc1)c1ccc(N2CCN(Cc3cc(C(=O)/C=C/c4cccnc4)ccc3O)CC2)cc1`, the inhibition result in assay [11] and in assay [12] was “Active” throughout. The inhibition entry in assay [1] was “inactive”. The GI50 in assay [2] was determined as 1470 nM; in assay [3], 2190 nM; in assay [4], 1.66 µM; in assay [5], 1400 nM. In addition, the IC50 in [6] worked out at 300 nM.
Regarding `O=C(/C=C/c1cccs1)c1ccc(N2CCN(Cc3cc(C(=O)/C=C/c4cccs4)ccc3O)CC2)cc1`, the inhibition entry in assay [1] is “inactive”. The GI50 in [2] was more than 37000 nM; in assay [3], 29200 nM; in assay [4], more than 37 µM; in [5], more than 37000 nM. Further, in assay [6], the IC50 was 1900 nM.
In the case of `O=C(/C=C/c1ccc(Cl)cc1Cl)c1ccc(N2CCN(Cc3cc(C(=O)/C=C/c4ccc(Cl)cc4Cl)ccc3O)CC2)cc1`, the outcome in [7], in assay [8], in assay [9] and in assay [10] was inactive. Besides, in assay [1], the inhibition entry is “inactive”. Moreover, the IC50 in assay [6] amounted to 25700 nM.
`COc1ccc(/C=C/C(=O)c2ccc(N3CCN(Cc4cc(C(=O)/C=C/c5ccc(OC)cc5)ccc4O)CC3)cc2)cc1`: the inhibition entry in assay [11] and in [12] was “Active” in each case. The result in [7], in assay [8], in [9] and in [10] was inactive. For the same compound, the inhibition entry in [1] is “inactive”. Also, the IC50 in [6] turned out to be 500 nM.
Turning to `O=C(/C=C/c1ccccn1)c1ccc(N2CCN(Cc3cc(C(=O)/C=C/c4ccccn4)ccc3O)CC2)cc1`, in [1], the inhibition entry is “inactive”. Moreover, the GI50 in [2] turned out to be 1080 nM; in assay [3], 1250 nM; in assay [4], 1.23 µM; in assay [5] it was 1260 nM. Further, the IC50 in [6] worked out at 1400 nM.
As to `CC(=O)c1ccc(N2CCN(Cc3cc(C(=O)/C=C/c4ccc[nH]4)ccc3O)CC2)cc1`, the inhibition entry in [1] is “inactive”. Moreover, the GI50 in [2] stood at 20100 nM; in [3], 17900 nM; in [4], 19 µM; in assay [5] it was 24700 nM. The IC50 in assay [6] was 1700 nM.
As to `Cc1ccsc1/C=C/C(=O)c1ccc(N2CCN(Cc3cc(C(=O)/C=C/c4sccc4C)ccc3O)CC2)cc1`, the result in [7], in assay [8], in [9] and in assay [10] was inactive. Besides, in assay [1], the inhibition result was “inactive”. For the same compound, the IC50 in assay [6] came out at 7500 nM.
For the compound `COc1ccc(/C=C/C(=O)c2ccc(N3CCN(Cc4cc(C(=O)/C=C/c5ccc(OC)cc5)cc(OC)c4O)CC3)cc2)cc1`, the outcome in assay [7], in assay [8], in assay [9] and in assay [10] was inactive. Besides, the inhibition result in [1] was “inactive”. Further, the IC50 in assay [6] turned out to be 3500 nM.
As for `COC(=O)[C@@H](N)CCCNC(=N)N[N+](=O)[O-]` [L-NAME], in [6], the IC50 is 18900 nM.
In the case of `O=C(/C=C/c1ccc2c(c1)OCO2)c1ccc(N2CCN(Cc3cc(C(=O)/C=C/c4ccc5c(c4)OCO5)ccc3O)CC2)cc1`, the outcome in assay [7], in assay [8], in [9] and in [10] was inactive. The inhibition result in assay [1] was “inactive”. Besides, the IC50 in assay [6] was determined as 2100 nM.
With `COc1cc(C(=O)/C=C/c2ccccc2)cc(CN2CCN(c3ccc(C(=O)/C=C/c4ccccc4)cc3)CC2)c1O`, the inhibition entry in assay [1] is “inactive”. Moreover, the GI50 in assay [2] was more than 35800 nM; in [3] it was more than 35800 nM; in [4] it was more than 35.8 µM; in assay [5] it was 25800 nM. The IC50 in [6] worked out at 2100 nM.
`Cc1ccc(/C=C/C(=O)c2ccc(N3CCN(Cc4cc(C(=O)/C=C/c5ccc(C)o5)ccc4O)CC3)cc2)o1`: the result in assay [7], in assay [8], in assay [9] and in [10] was inactive. The inhibition result in assay [1] was “inactive”. Further, the IC50 in [6] came out at 2400 nM.
As to `O=C(/C=C/c1ccccc1)c1ccc(N2CCN(Cc3cc(C(=O)/C=C/c4ccccc4)ccc3O)CC2)cc1`, the result in [7], in assay [8], in assay [9] and in [10] was inactive. Also, the inhibition entry in assay [1] is “inactive”. For the same compound, the IC50 in [6] was determined as 2800 nM.
`COc1cc(C(=O)/C=C/c2sccc2C)cc(CN2CCN(c3ccc(C(=O)/C=C/c4sccc4C)cc3)CC2)c1O`: the result in assay [7], in assay [8], in assay [9] and in assay [10] was inactive. Moreover, the inhibition entry in assay [1] was “inactive”. The IC50 in assay [6] came out at 3100 nM.
